Measurements as given in ChEMBL document CHEMBL4196209, “Validation of Matrix Metalloproteinase-9 (MMP-9) as a Novel Target for Treatment of Diabetic Foot Ulcers in Humans and Discovery of a Potent and Selective Small-Molecule MMP-9 Inhibitor That Accelerates Healing” (J Med Chem, 2018).
Activity calls are given as the source filed them. The rule behind the calls is not given here.

Columns and labels:
[1] = target: T1, Interstitial collagenase (Homo sapiens) (UniProt P03956); experiment: Inhibition of human recombinant MMP1 catalytic domain at 100 uM using Mca-Lys-Pro-Leu-Gly-Leu-Dpa-Ala-Arg-NH2 substrate
T1 sequence (whole entry): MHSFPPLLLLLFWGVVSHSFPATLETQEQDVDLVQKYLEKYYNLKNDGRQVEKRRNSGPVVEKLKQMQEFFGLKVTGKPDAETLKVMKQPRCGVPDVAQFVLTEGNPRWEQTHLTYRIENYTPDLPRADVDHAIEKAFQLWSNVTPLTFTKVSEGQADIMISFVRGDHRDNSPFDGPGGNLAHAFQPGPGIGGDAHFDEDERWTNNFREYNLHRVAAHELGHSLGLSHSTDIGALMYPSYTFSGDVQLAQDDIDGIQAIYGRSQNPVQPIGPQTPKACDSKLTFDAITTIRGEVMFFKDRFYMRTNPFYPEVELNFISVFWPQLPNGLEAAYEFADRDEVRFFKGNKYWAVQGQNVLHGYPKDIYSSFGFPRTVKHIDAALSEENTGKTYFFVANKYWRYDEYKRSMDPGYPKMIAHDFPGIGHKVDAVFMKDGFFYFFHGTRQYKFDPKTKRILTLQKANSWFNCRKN
In short: (§1)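 Fluorogenic continuous assay of recombinant enzymes; Mca-KPLGL-Dpa-AR-NH2 substrate for MMP-1, MMP-8, ADAM10; Mca-PLAQAV-Dpa-RSSSR-NH2 for ADAM9; MOCAc-PLGL-A2pr(Dnp)-AR-NH2 for MMP-2, MMP-9, MMP-14 with Km determined beforehand. Inhibitor stocks 10 mM in DMSO; duplicates, repeated three times; Ki for slow-binding inhibitors from koff/kon.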

[2] = target: 72 kDa type IV collagenase (Homo sapiens, UniProt P08253); experiment: Slow binding inhibition of human recombinant MMP2 using MOCAc-Pro-Leu-Gly-Leu-A2pr(Dnp)-Ala-Arg-NH2 substrate; in short: as §1
Sequence of 72 kDa type IV collagenase (P08253 whole entry, the tested form may be a part): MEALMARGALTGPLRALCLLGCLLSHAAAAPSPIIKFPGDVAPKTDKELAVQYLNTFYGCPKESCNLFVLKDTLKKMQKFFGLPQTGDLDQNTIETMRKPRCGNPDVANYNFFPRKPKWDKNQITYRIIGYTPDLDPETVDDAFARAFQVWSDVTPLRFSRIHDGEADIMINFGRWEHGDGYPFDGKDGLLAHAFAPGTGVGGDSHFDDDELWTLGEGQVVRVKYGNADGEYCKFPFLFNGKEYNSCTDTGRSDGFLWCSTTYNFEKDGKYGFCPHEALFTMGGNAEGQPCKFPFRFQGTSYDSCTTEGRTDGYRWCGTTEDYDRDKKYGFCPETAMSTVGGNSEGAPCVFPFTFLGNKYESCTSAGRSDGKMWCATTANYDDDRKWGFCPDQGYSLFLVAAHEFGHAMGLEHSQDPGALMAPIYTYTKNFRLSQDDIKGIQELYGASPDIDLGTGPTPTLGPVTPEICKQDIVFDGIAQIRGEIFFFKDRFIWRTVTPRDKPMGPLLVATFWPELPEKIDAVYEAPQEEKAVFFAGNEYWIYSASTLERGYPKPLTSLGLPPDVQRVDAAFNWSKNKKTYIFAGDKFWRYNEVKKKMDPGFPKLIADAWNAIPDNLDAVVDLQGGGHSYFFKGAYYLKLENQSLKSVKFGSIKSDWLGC

[3] = target: Stromelysin-1 (Homo sapiens) (UniProt P08254); experiment: Inhibition of human recombinant MMP3 catalytic domain at 100 uM using MOCAc-Arg-Pro-Lys-Pro-Val-Glu-Nva-Trp-Arg-Lys(Dnp)-NH2 substrate
Sequence of Stromelysin-1 (Homo sapiens) (P08254 100-477 limits assumed): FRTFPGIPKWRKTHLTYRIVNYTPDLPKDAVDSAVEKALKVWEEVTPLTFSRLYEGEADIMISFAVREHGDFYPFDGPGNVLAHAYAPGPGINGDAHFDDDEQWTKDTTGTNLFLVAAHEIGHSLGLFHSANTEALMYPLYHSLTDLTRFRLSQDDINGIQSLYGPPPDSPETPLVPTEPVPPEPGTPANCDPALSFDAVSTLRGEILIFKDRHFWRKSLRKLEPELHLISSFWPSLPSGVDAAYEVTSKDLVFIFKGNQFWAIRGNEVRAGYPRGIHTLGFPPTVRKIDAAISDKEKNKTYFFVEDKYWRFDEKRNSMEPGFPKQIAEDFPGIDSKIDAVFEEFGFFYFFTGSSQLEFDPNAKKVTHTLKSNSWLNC

[4] = target: T2, Matrilysin (Homo sapiens) (UniProt P09237); experiment: Inhibition of human recombinant MMP7 at 100 uM using MOCAc-Pro-Leu-Gly-Leu-A2pr(Dnp)-Ala-Arg-NH2 substrate
T2 sequence (whole entry): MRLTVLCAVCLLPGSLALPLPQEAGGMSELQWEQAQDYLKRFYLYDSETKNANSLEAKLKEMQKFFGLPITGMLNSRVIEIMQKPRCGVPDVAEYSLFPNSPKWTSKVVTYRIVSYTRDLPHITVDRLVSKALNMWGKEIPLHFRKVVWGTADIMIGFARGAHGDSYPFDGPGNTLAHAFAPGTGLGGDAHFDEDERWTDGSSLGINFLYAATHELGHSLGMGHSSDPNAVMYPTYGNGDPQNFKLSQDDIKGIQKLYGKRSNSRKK

[5] = target: Matrix metalloproteinase-14 (Homo sapiens, UniProt P50281); experiment: Slow binding inhibition of human recombinant MMP14 catalytic domain using MOCAc-Pro-Leu-Gly-Leu-A2pr(Dnp)-Ala-Arg-NH2 substrate; in short: as §1
[6] = target: T3, Disintegrin and metalloproteinase domain-containing protein 9 (Homo sapiens) (UniProt Q13443); experiment: Inhibition of human recombinant ADAM9 at 100 uM using Mca-Pro-Leu-Ala-Gln-Ala-Val-Dpa-Arg-Ser-Ser-Ser-Arg-NH2 substrate; in short: as §1
T3 sequence (whole entry): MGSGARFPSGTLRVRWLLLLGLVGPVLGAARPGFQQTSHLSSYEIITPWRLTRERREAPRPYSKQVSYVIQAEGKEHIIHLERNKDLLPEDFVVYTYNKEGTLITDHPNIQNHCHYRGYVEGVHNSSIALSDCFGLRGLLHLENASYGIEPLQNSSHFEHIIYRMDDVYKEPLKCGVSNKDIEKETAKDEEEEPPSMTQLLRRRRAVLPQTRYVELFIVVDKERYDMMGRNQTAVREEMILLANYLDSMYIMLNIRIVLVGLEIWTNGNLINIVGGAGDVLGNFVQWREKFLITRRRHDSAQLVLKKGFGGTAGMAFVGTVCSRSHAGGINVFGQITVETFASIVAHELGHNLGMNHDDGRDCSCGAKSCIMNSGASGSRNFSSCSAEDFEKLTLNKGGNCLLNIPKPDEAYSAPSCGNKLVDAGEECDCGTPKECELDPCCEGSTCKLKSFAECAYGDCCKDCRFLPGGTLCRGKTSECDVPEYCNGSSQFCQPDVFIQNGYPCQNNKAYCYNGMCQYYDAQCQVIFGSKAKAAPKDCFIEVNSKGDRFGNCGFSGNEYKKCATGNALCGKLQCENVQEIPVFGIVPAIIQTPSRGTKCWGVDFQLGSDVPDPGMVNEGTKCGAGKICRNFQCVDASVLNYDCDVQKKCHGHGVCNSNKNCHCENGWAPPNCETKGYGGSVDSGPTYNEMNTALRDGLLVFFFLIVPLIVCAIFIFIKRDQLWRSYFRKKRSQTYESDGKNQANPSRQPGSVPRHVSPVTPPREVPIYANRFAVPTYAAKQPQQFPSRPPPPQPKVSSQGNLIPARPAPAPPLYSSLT

[7] = target: T4, Disintegrin and metalloproteinase domain-containing protein 10 (Homo sapiens) (UniProt O14672); experiment: Inhibition of human recombinant ADAM10 at 100 uM using Mca-Lys-Pro-Leu-Gly-Leu-Dpa-Ala-Arg-NH2 substrate; in short: as §1
T4 sequence (whole entry): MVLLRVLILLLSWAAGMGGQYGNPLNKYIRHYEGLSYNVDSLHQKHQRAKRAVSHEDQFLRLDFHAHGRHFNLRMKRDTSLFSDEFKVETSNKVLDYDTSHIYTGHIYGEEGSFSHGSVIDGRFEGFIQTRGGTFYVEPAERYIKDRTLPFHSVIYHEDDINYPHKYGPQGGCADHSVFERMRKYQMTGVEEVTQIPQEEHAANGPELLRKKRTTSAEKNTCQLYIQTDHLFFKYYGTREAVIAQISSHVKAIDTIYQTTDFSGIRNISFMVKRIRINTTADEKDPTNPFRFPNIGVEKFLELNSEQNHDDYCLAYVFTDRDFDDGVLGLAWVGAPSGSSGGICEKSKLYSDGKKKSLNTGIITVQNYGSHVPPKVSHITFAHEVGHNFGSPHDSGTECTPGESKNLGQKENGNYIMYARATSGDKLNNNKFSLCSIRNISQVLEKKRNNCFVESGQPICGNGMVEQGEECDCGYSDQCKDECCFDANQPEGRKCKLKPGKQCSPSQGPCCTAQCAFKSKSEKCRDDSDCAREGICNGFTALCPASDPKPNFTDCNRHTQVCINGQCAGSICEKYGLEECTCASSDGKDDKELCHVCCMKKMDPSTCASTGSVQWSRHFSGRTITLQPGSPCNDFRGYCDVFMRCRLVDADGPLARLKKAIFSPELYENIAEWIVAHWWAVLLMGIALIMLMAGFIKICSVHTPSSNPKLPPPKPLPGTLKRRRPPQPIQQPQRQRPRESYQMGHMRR

[8] = tested on: Salmonella typhimurium; experiment: Mutagenicity in Salmonella typhimurium by Ames test; format: toxicity, organism-based; details: salmonella enterica subsp. enterica serovar typhimurium
[9] = AUC in C57BLKS/6J db/db mouse plasma at 2 mg/kg, iv dosed as single administration by UPLC-MRM analysis; format: ADME, organism-based
[10] = AUC in C57BLKS/6J db/db mouse plasma at 2 mg/kg applied topically to wounds as single administration by UPLC-MRM analysis; format: ADME, organism-based; details: topical or ocular
[11] = tested on: Mus musculus; experiment: Induction of wound healing in db/db BKS.Cg-Dock7m+/+ Lepr db/J mouse model of full-thickness excision at 50 ug/wound/day for 14 days dosed topically 1 day after wound creation; format: functional, organism-based
In short: (§2)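 Female db/db mice (8 weeks, ~40 g) with 8 mm full-thickness dorsal excision wound, Tegaderm-covered; from day 1, 100 µL of 0.5 mg/mL aqueous solution (50 µg/wound/day) or water vehicle topically once daily for 14 days. Wounds measured days 0, 7, 10, 14; cryosections for H&E re-epithelialization and DQ-collagen in-situ zymography, n = 3/group/time point.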

[12] = tested on: Mus musculus; experiment: Induction of wound healing in db/db BKS.Cg-Dock7m+/+ Lepr db/J mouse model of full-thickness excision assessed as increase in re-epithelialization at 50 ug/wound/day for 14 days dosed topically 1 day after wound creation by H and E staining; format: functional, organism-based; in short: as §2
[13] = tested on: Mus musculus; experiment: Inhibition of MMP9 activity in db/db BKS.Cg-Dock7m+/+ Lepr db/J mouse model of full-thickness excision using DQ-gelatin substrate at 50 ug/wound/day for 14 days dosed topically 1 day after wound creation by in-situ zymography; format: functional, organism-based
[14] = tested on: Mus musculus; experiment: Inhibition of MMP8 activity in db/db BKS.Cg-Dock7m+/+ Lepr db/J mouse model of full-thickness excision using DQ-collagen substrate at 50 ug/wound/day for 14 days dosed topically 1 day after wound creation by in-situ zymography; format: functional, organism-based; in short: as §2
[15] = tested on: Mus musculus; experiment: Induction of wound healing in db/db BKS.Cg-Dock7m+/+ Lepr db/J mouse model of full-thickness excision at 50 ug/wound/day for 7 days dosed topically 1 day after wound creation; format: functional, organism-based; in short: as §2
[16] = tested on: Mus musculus; experiment: Reduction in ROS generation in db/db BKS.Cg-Dock7m+/+ Lepr db/J mouse model of full-thickness excision at 50 ug/wound/day for 3 days dosed topically 1 day after wound creation by L-012 dye based assay; format: functional, organism-based
In short: (§3)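 Wounded db/db mice dosed topically with 50 µg/wound/day or water vehicle; on days 1, 2, 3 and 7 post-wounding, anaesthetised with 2% isoflurane, injected ip with 200 µL L-012 (5 mg/mL in PBS), and bioluminescence imaged immediately at 5-min intervals; n = 3/group/time point.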

[17] = tested on: Mus musculus; experiment: Reduction in ROS generation in db/db BKS.Cg-Dock7m+/+ Lepr db/J mouse model of full-thickness excision at 50 ug/wound/day for 7 days dosed topically 1 day after wound creation by L-012 dye based assay; format: functional, organism-based; in short: as §3
[18] = tested on: Mus musculus; experiment: Reduction in NFkappaB p65 protein levels generation in db/db BKS.Cg-Dock7m+/+ Lepr db/J mouse model of full-thickness excision at 50 ug/wound/day for 1 day dosed topically 1 day after wound creation by ELISA; format: functional, organism-based
[19] = tested on: Mus musculus; experiment: Reduction in NFkappaB p65 protein levels generation in db/db BKS.Cg-Dock7m+/+ Lepr db/J mouse model of full-thickness excision at 50 ug/wound/day for 2 days dosed topically 1 day after wound creation by ELISA; format: functional, organism-based
[20] = tested on: Mus musculus; experiment: Reduction in NFkappaB p65 protein levels generation in db/db BKS.Cg-Dock7m+/+ Lepr db/J mouse model of full-thickness excision at 50 ug/wound/day for 7 days dosed topically 1 day after wound creation by ELISA; format: functional, organism-based
[21] = tested on: Mus musculus; experiment: Reduction in NFkappaB p65 protein levels generation in db/db BKS.Cg-Dock7m+/+ Lepr db/J mouse model of full-thickness excision assessed as p65 AUC level at 50 ug/wound/day for 7 days dosed topically 1 day after wound creation by ELISA (reference value: 834 +/- 121 ug/mg.day); format: functional, organism-based
[22] = in vivo; details: C57BLKS/6J db/db, mouse, plasma, topical or ocular, 2 mg/kg
[23] = target: T1, Interstitial collagenase (Homo sapiens); experiment: Inhibition of human recombinant MMP1 catalytic domain using Mca-Lys-Pro-Leu-Gly-Leu-Dpa-Ala-Arg-NH2 substrate; in short: as §1

Row | Compound | inhibition [1] [%] | Ki [2] [nM] | inhibition [3] [%] | inhibition [4] [%] | Ki [5] [nM] | inhibition [6] [%] | inhibition [7] [%] | Activity [11] | Activity [12] | inhibition [13] | inhibition [14] | other results
1 | Cl.NCc1ccc(Oc2ccc(S(=O)(=O)C[C@H]3CS3)cc2)cc1 | 22 | 127 | 37 | 20 | 119 | 41 | 13 | Active | Active | Active | inactive | Activity [8]: Non-Toxic; AUC [9]: 0.583 µM·h; AUC [10]: 0.0217 µM·h; Activity [15]: Active; Activity [16]: Active; Activity [17]: Active; Activity [18]: Active; Activity [19]: Active; Activity [20]: Active; AUC [21]: 492 µg/mg/day; bioavailability [22]: 3.7%
2 | NCc1ccc(Oc2ccc(S(=O)(=O)C[C@@H]3CS3)cc2)cc1 | 24 | 37 | 22 | 15 | 53 | 25 | 5 | inactive | Active | Active | Active | 
3 | O=S(=O)(CC1CS1)c1ccc(Oc2ccc(O)cc2)cc1 (stereo not drawn) |  |  |  |  |  |  |  |  |  |  |  | A0.5 [23]: Nottraceable
4 | NCc1ccc(Oc2ccc(S(=O)(=O)CC3CS3)cc2)cc1 (racemic) | 4 |  | 23 | 1 |  | 31 | 14 | inactive | Active | Active | Active | 
